Source: ChEMBL document CHEMBL2021796, “Synthesis and biological evaluation of a series of thieno-expanded tricyclic purine 2'-deoxy nucleoside analogues” (Bioorg Med Chem, 2012)

Tests used:
Human alphaherpesvirus 2 = experiment: Antiviral activity against Herpes simplex virus 2 G infected in HEL cells assessed as inhibition of virus-induced cytopathogenicity; format: functional, organism-based; settings: Human alphaherpesvirus 2, strain G
How it was run: (§1)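 Confluent HEL, Vero or HeLa monolayers were infected with 100 CCID50 of virus while exposed to fivefold serial dilutions of compound. Virus-induced cytopathicity was scored when it reached completion in untreated infected controls. The EC50 is the concentration that inhibits cytopathicity by 50%.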

L1210 = experiment: Cytostatic activity against mouse L1210 cells after 2 days by coulter counter analysis; format: functional, cell-based; settings: L1210, 48 h
How it was run: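 L1210 cells at 300,000–500,000 cells/mL were mixed 1:1 with compound dilutions and incubated for 2 days at 37 °C. Cells were counted with a Coulter counter. The IC50 is the concentration that inhibits proliferation by 50%.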

[1] = system: Mammalian orthoreovirus 1; experiment: Antiviral activity against Reovirus-1 infected in african green monkey Vero cells assessed as inhibition of virus-induced cytopathogenicity; format: functional, organism-based; settings: Mammalian orthoreovirus 1, Vero; how it was run: as §1
Punta Toro virus = experiment: Antiviral activity against Punta Toro virus infected in african green monkey Vero cells assessed as inhibition of virus-induced cytopathogenicity; format: functional, organism-based
How it was run: (§2)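 Confluent HEL, Vero or HeLa monolayers were infected with 100 CCID50 of virus while exposed to fivefold serial dilutions of compound. Virus-induced cytopathicity was scored when it reached completion in untreated infected controls.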

Influenza A virus [2] = experiment: Antiviral activity against influenza A virus H1N1 infected in MDCK cells assessed as inhibition of virus-induced cytopathogenicity; format: functional, organism-based
How it was run: (§3)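 Nearly confluent MDCK cultures were infected while exposed to fivefold serial dilutions of compound. Cytopathicity was scored when it reached completion in untreated infected controls. The EC50 is the concentration that inhibits virus-induced cytopathicity by 50%.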

[3] = Cytotoxicity against HEL cells assessed as morphological changes by microscopic analysis; format: cell-based; settings: human
How it was run: (§4)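 Confluent HEL, Vero or HeLa cultures, or near-confluent MDCK cultures, exposed to fivefold compound dilutions in parallel with the antiviral cytopathicity tests. MCC is the lowest concentration causing microscopically visible alteration of cell morphology.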

[4] = Cytotoxicity against human HeLa cells assessed as morphological changes by microscopic analysis; format: cell-based; how it was run: as §4
Human respirovirus 3 = experiment: Antiviral activity against Parainfluenza-3 virus infected in african green monkey Vero cells assessed as inhibition of virus-induced cytopathogenicity; format: functional, organism-based; settings: Human respirovirus 3, Vero
How it was run: (§5)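 Confluent cell monolayers (Vero for parainfluenza-3, HEL for HSV-1 TK−) inoculated with 100 CCID50 of virus alongside fivefold compound dilutions. Cytopathicity recorded once complete in untreated infected controls. EC50 is the concentration inhibiting virus-induced cytopathicity by 50%.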

Human alphaherpesvirus 1 [5] = experiment: Antiviral activity against Herpes simplex virus 1 KOS infected in HEL cells assessed as inhibition of virus-induced cytopathogenicity; format: functional, organism-based; settings: Human alphaherpesvirus 1, KOS; how it was run: as §1
Influenza B virus = experiment: Antiviral activity against influenza B virus infected in MDCK cells assessed as inhibition of virus-induced cytopathogenicity; format: functional, organism-based; how it was run: as §3
Human betaherpesvirus 5 [6] = experiment: Antiviral activity against Human cytomegalovirus AD169 infected in HEL cells assessed as inhibition of virus-induced cytopathogenicity after 7 days by Giemsa staining-based microscopic analysis; format: functional, organism-based; settings: Human betaherpesvirus 5, AD169, HEL, 168 h
How it was run: (§6)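 Confluent HEL fibroblasts infected with strains AD-169 and Davis at 100 PFU per well. After 2 h adsorption, residual virus removed and medium with test compound added, in duplicate. Incubated 7 days at 37 °C. Cytopathogenicity scored microscopically after ethanol fixation and Giemsa staining. EC50 read from graphic plots of % cytopathogenicity versus concentration.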

[7] = system: Human immunodeficiency virus 2; experiment: Antiviral activity against Human immunodeficiency virus 2 ROD infected in human CEM cells assessed as inhibition of virus-induced giant cell formation after 4 days by microscopic analysis; format: functional, organism-based; settings: Human immunodeficiency virus 2, ISOLATE ROD, CCRF-CEM, 96 h
How it was run: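 CEM cells (~3 × 10^5 cells/cm3) infected with 100 CCID50 of HIV-2(ROD) per ml and seeded into microtiter wells holding compound dilutions. Incubated 4 days at 37 °C. Giant cell formation examined microscopically.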

Influenza A virus [8] = experiment: Antiviral activity against Influenza A virus H3N2 infected in MDCK cells assessed as inhibition of virus-induced cytopathogenicity; format: functional, organism-based; how it was run: as §3
[9] = system: Vesicular stomatitis virus; experiment: Antiviral activity against Vesicular stomatitis virus infected in HEL cells assessed as inhibition of virus-induced cytopathogenicity; format: functional, organism-based; how it was run: as §2
[10] = system: Human immunodeficiency virus 1; experiment: Antiviral activity against Human immunodeficiency virus 1 3B infected in human CEM cells assessed as inhibition of virus-induced giant cell formation after 4 days by microscopic analysis; format: functional, organism-based; settings: CCRF-CEM, 96 h
How it was run: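 CEM cells at about 3 × 10^5 cells/cm3 were infected with 100 CCID50/ml of virus and seeded into wells containing compound dilutions. After 4 days at 37 °C, giant cell formation was assessed under the microscope.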

[11] = system: Vesicular stomatitis virus; experiment: Antiviral activity against Vesicular stomatitis virus infected in HeLa cells; format: functional, organism-based; how it was run: as §1
Coxsackievirus B4 [12] = experiment: Antiviral activity against Coxsackie virus B4 infected in african green monkey Vero cells assessed as inhibition of virus-induced cytopathogenicity; format: functional, organism-based; settings: Enterovirus B; how it was run: as §1
[13] = Cytotoxicity against MDCK cells assessed as morphological changes by microscopic analysis; format: cell-based, Canis lupus familiaris; settings: dog; how it was run: as §4
Sindbis virus = experiment: Antiviral activity against Sindbis virus infected in african green monkey Vero cells assessed as inhibition of virus-induced cytopathogenicity; format: functional, organism-based; how it was run: as §1
Human alphaherpesvirus 1 [14] = experiment: Antiviral activity against thymidine kinase-deficient Herpes simplex virus 1 infected in HEL cells assessed as inhibition of virus-induced cytopathogenicity; format: functional, organism-based; settings: Human alphaherpesvirus 1, HEL; how it was run: as §5
Human alphaherpesvirus 3 [15] = experiment: Antiviral activity against Varicella zoster virus OKA infected in HEL cells assessed as reduction in viral plaque formation after 5 days relative to control; format: functional, cell-based; settings: Human alphaherpesvirus 3, strain Oka vaccine, 120 h
How it was run: (§7)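 Confluent HEL cells were inoculated with 20 PFU VZV per well (Oka wild type or thymidine kinase-deficient 07-1). Residual virus was removed after 2 h and compound dilutions were added in duplicate. The EC50 is the concentration that reduces plaque formation by 50% after 5 days relative to untreated controls.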

Human betaherpesvirus 5 [16] = experiment: Antiviral activity against Human cytomegalovirus Davis infected in HEL cells assessed as inhibition of virus-induced cytopathogenicity after 7 days by Giemsa staining-based microscopic analysis; format: functional, organism-based; settings: Human betaherpesvirus 5, Davis, 168 h; how it was run: as §6
[17] = Cytotoxicity against african green monkey Vero cells assessed as morphological changes by microscopic analysis; format: cell-based; settings: chlorocebus sabaeus; how it was run: as §4
Human alphaherpesvirus 3 [18] = experiment: Antiviral activity against Varicella zoster virus 07/1 infected in HEL cells assessed as reduction in viral plaque formation after 5 days relative to control; format: functional, organism-based; settings: Human alphaherpesvirus 3, 07/1, HEL, 120 h; how it was run: as §7
[19] = system: Respiratory syncytial virus; experiment: Antiviral activity against Respiratory syncytial virus infected in HeLa cells; format: functional, organism-based; settings: human respiratory syncytial virus; how it was run: as §1
Coxsackievirus B4 [20] = experiment: Antiviral activity against Coxsackie virus B4 infected in HeLa cells; format: functional, organism-based; settings: Enterovirus B; how it was run: as §2

## Nc1nc2c(sc3ncn([C@H]4C[C@H](O)[C@@H](CO)O4)c32)c(=O)[nH]1
Human alphaherpesvirus 2
  EC50: > 100 µM
L1210
  IC50: 144 µM
[1]
  EC50: > 100 µM
Punta Toro virus
  EC50: > 100 µM
Influenza A virus [2]
  EC50: > 0.16 µM
[3]
  MCC: > 100 µM
[4]
  MCC: 100 µM
Human respirovirus 3
  EC50: > 100 µM
Human alphaherpesvirus 1 [5]
  EC50: > 100 µM
Influenza B virus
  EC50: > 0.16 µM
Human betaherpesvirus 5 [6]
  EC50: > 100 µM
[7]
  EC50: ≥ 250 µM
Influenza A virus [8]
  EC50: > 0.16 µM
[9]
  EC50: > 100 µM
[10]
  EC50: ≥ 250 µM
[11]
  EC50: 100 µM
Coxsackievirus B4 [12]
  EC50: > 100 µM
[13]
  MCC: 0.8 µM
Sindbis virus
  EC50: > 100 µM
Human alphaherpesvirus 1 [14]
  EC50: > 100 µM
Human alphaherpesvirus 3 [15]
  EC50: 71.3 µM
Human betaherpesvirus 5 [16]
  EC50: > 100 µM
[17]
  MCC: 100 µM
Human alphaherpesvirus 3 [18]
  EC50: 71.3 µM
[19]
  EC50: > 100 µM
Coxsackievirus B4 [20]
  EC50: > 100 µM

## Nc1ncnc2c1sc1ncn([C@H]3C[C@H](O)[C@@H](CO)O3)c12
Human alphaherpesvirus 2
  EC50: > 20 µM
L1210
  IC50: 53 µM
[1]
  EC50: 100 µM
Influenza A virus [2]
  EC50: > 4 µM
[3]
  MCC: ≥ 20 µM
[4]
  MCC: > 100 µM
Human respirovirus 3
  EC50: > 100 µM
Human alphaherpesvirus 1 [5]
  EC50: > 20 µM
Influenza B virus
  EC50: > 4 µM
Human betaherpesvirus 5 [6]
  EC50: > 4 µM
[7]
  EC50: > 10 µM
Influenza A virus [8]
  EC50: > 4 µM
[9]
  EC50: > 20 µM
[10]
  EC50: > 10 µM
[11]
  EC50: > 100 µM
Coxsackievirus B4 [12]
  EC50: > 100 µM
[13]
  MCC: 20 µM
Human alphaherpesvirus 1 [14]
  EC50: > 20 µM
Human alphaherpesvirus 3 [15]
  EC50: 8.9 µM
Human betaherpesvirus 5 [16]
  EC50: > 4 µM
[17]
  MCC: > 100 µM
Human alphaherpesvirus 3 [18]
  EC50: 8.9 µM
[19]
  EC50: > 100 µM
Coxsackievirus B4 [20]
  EC50: > 100 µM

## NC(=O)c1ncn([C@@H]2O[C@H](CO)[C@@H](O)[C@H]2O)n1 [RIBAVIRIN]
Human alphaherpesvirus 2
  EC50: > 250 µM
[1]
  EC50: > 250 µM
Influenza A virus [2]
  EC50: 2.3 µM
[3]
  MCC: > 250 µM
[4]
  MCC: > 250 µM
Human respirovirus 3
  EC50: 85 µM
Human alphaherpesvirus 1 [5]
  EC50: > 250 µM
Influenza B virus
  EC50: 4.5 µM
[7]
  EC50: > 50 µM
Influenza A virus [8]
  EC50: 5.1 µM
[10]
  EC50: > 50 µM
[11]
  EC50: 29 µM
Coxsackievirus B4 [12]
  EC50: > 250 µM
Sindbis virus
  EC50: > 250 µM
[17]
  MCC: > 250 µM
